Data set [1] has as its system Nucleic Acid. Briefly: Suppression of IDUA W402X nonsense mutant cDNA translation in TNT rabbit reticulocyte lysate transcription translation system at 25 to 100 uM at 30 degC after 90 mins by luciferase reporter gene assay. Put shortly: (§1)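 A dual luciferase reporter plasmid carrying the nonsense-mutation context was used. Luciferase activities were read with a dual luciferase assay kit after incubation, and readthrough was calculated by a previously described method. Translation inhibition was monitored as the ratio of Renilla luciferase activity with versus without aminoglycoside.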
For orientation: A reporter such as luciferase makes a cellular process visible.

For data set [2], the system named is Nucleic Acid. The data set is described as follows: Suppression of CFTR W1282X nonsense mutant cDNA translation in TNT rabbit reticulocyte lysate transcription translation system at 25 to 100 uM at 30 degC after 90 mins by luciferase reporter gene assay. Put shortly:
as §1

The subject of data set [3] is Nucleic Acid. The data set is described as follows: Suppression of IDUA Q70X nonsense mutant cDNA translation in TNT rabbit reticulocyte lysate transcription translation system at 25 to 100 uM at 30 degC after 90 mins by luciferase reporter gene assay. Put shortly:
as §1

The subject of data set [4] is Nucleic Acid. The data set is described as follows: Suppression of CFTR G542X nonsense mutant cDNA translation in TNT rabbit reticulocyte lysate transcription translation system at 25 to 100 uM at 30 degC after 90 mins by luciferase reporter gene assay. Put shortly: as §1
The test system of data set [5] is Escherichia coli. Briefly: Antibacterial activity against Escherichia coli R477-100 by double-microdilution method. The class given is functional.
Data set [6] has as its system Nucleic Acid. The data set is described as follows: Suppression of PCDH15 R3X nonsense mutant cDNA translation in TNT rabbit reticulocyte lysate transcription translation system at 25 to 100 uM at 30 degC after 90 mins by luciferase reporter gene assay. Put shortly:
as §1

The subject of data set [7] is Nucleic Acid. The data set is described as follows: Suppression of PCDH15 R3X nonsense mutant cDNA translation in african green monkey COS7 cells at 0.25 mg/mL. Type of data set: cell-based. The settings on record: COS-7. The procedure, abridged:
(§2)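 COS-7 cells were lipofected with the dual luciferase construct carrying PCDH15 R3X, and drugs were added 5 h after transfection at varying concentrations. Maximal doses were set from LC50 in COS-7 cells to keep cell viability above 80%. Stop-codon readthrough was read by dual luciferase assay and calculated by a previously described method.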

The test system of data set [8] is Nucleic Acid. The data set is described as follows: Suppression of PCDH15 R245X nonsense mutant cDNA translation in TNT rabbit reticulocyte lysate transcription translation system at 25 to 100 uM at 30 degC after 90 mins by luciferase reporter gene assay. The procedure, abridged: as §1
In data set [9] the test system is Nucleic Acid. The data set is described as follows: Suppression of Dystrophin R3381X nonsense mutant cDNA translation in TNT rabbit reticulocyte lysate transcription translation system at 25 to 100 uM at 30 degC after 90 mins by luciferase reporter gene assay. Put shortly: as §1
Data set [10] can be described thus: (§3) Toxicity against HEK293 cells. The class given is cell-based. The note with it: human, HEK293 cells; read-out: LC50 (the source's name).
Data set [11] in a line: Ototoxicity in mouse organ of Corti cochlear explants assessed as outer hair cell loss at 0.2 mM by F-actin staining. Type of data set: toxicity. The note with it: 200 µM. The procedure, abridged: (§4)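 Cochlea dissected from postnatal day 3 mice; organ of Corti/spiral ganglion flat preparation cultured serum-free (BME, supplement, 1% BSA, 2 mM glutamine, glucose, penicillin) at 37°C, 5% CO2, 24 h before medium swapped for drug-containing medium. Fixed in 4% paraformaldehyde, permeabilized with Triton X-100, blocked with goat serum, F-actin stained with fluorescent phalloidin; basal segments examined.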

Data set [12] can be described thus: Ototoxicity in mouse organ of Corti cochlear explants assessed as outer hair cell loss at 1 mM by F-actin staining. Type of data set: toxicity. The note with it: 1000 µM. The procedure, abridged: as §4
In data set [13] the test system is Nucleic Acid. The data set is described as follows: Suppression of PCDH15 R3X nonsense mutant cDNA translation in african green monkey COS7 cells at 1 mg/mL. The note with it: COS-7. Type of data set: cell-based. The procedure, abridged: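 Dual luciferase reporter carrying PCDH15-R3X transfected into COS-7 cells by lipofection. Compound added 5 h post-transfection. Luciferase activity measured with a dual luciferase assay system, and readthrough calculated by a previously described method.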

For data set [14], the system named is Escherichia coli. The data set is described as follows: Inhibition of protein translation in Escherichia coli by coupled transcription/translation assay. Type of data set: functional.
Another data set deals with Mus musculus. The data set is described as follows: Acute toxicity in iv dosed BALB/c mouse assessed as mortality administered as single dose after 4 days. Type of data set: organism-based. The settings on record: in vivo, 96 h. The procedure, abridged:
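Male BALB/c mice, […] (18-20 g), 12 h light/dark cycle at 20-22 °C, food and water ad libitum. Single intravenous tail-vein injection of 150 µL of drug in PBS (pH 7), 8 animals per concentration. Appearance, behaviour and mortality were monitored for 4 days, and LD50 was derived by the Reed and Muench method.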

The nature of data set [15]: Ototoxicity in mouse organ of Corti cochlear explants assessed as inner hair cell loss at 0.1 mM by F-actin staining. The class given is toxicity. The settings on record: 100 µM. The procedure, abridged: as §4
The nature of data set [16]: Ototoxicity in mouse organ of Corti cochlear explants assessed as inner hair cell loss at 0.2 mM by F-actin staining. Type of data set: toxicity. The note with it: 200 µM. Put shortly: as §4
Data set [17] can be described thus: (§5) Toxicity against MDCK cells. Type of data set: cell-based, Canis lupus familiaris. The note with it: dog, MDCK cells; read-out: LC50 (the source's name).
Data set [18] can be described thus: Toxicity against african green monkey COS7 cells. Type of data set: cell-based, COS-7. The note with it: chlorocebus aethiops, read-out: LC50 (the source's name).
The subject of data set [19] is Ribosomal RNA A-site. The data set is described as follows: Binding affinity to human cytoplasmic ribosomal RNA A-site. The class given is nucleic-acid assay. The procedure, abridged:
(§6)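 UV melting of RNA A-site model oligonucleotide, 2 µM in strand, drug 0 to 10 µM, in 10 mM EPPS (pH 7.0), 10 mM NaCl. RNA preheated 85 °C 5 min and slowly cooled. Absorbance read at 274 nm, 1 cm path, 0.5 °C steps with 1.5 min equilibration per step; ΔTm derived.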

For data set [20], the system named is Ribosomal RNA A-site. The data set is described as follows: Binding affinity to human cytoplasmic ribosomal RNA A-site assessed as thermal stability at compound/RNA ratio of 5 by UV melting profile method. The class given is nucleic-acid assay. The procedure, abridged: as §6
A short description of data set [21]: Ototoxicity in mouse organ of Corti cochlear explants assessed as inner hair cell loss at 1 mM by F-actin staining. The class given is toxicity. The settings on record: 1000 µM. Put shortly:
as §4

Data set [22] in a line: Ototoxicity in mouse organ of Corti cochlear explants assessed as outer hair cell loss at 0.1 mM by F-actin staining. The class given is toxicity. The settings on record: 100 µM. The procedure, abridged: as §4
The test system of data set [23] is Nucleic Acid. The data set is described as follows: Suppression of PCDH15 R3X nonsense mutant cDNA translation in african green monkey COS7 cells at 0.5 mg/mL. Type of data set: cell-based. The settings on record: COS-7. Put shortly: as §2
The test system of a further data set is HEK293. The description is as §3. Type of data set: cell-based. The settings on record: human, hek293; read-out: LC50 (the source's name).
The test system of a further data set is MDCK. The data set is described as §5. The settings on record: dog, mdck; read-out: LC50 (the source's name). Type of data set: cell-based, Canis lupus familiaris.

≈ marks a conversion by molar mass, not a printed value.

As a reminder, the MIC is the lowest concentration found to suppress growth. Broadly, the IC50 is the concentration that gives 50% inhibition. Broadly, the LD50 is the dose expected to kill half of the subjects tested. As a reminder, the ΔTm is the shift of the melting midpoint relative to a reference.

Take GENTAMICIN [listing 1 of 2 here]: the Activity with Nucleic Acid [1] was 50%; in the data set with Nucleic Acid [2], 50%; in the data set with Nucleic Acid [3], 50%; in the data set on Nucleic Acid [4] it was 50%; in the data set with Nucleic Acid [6] it was 50%; in the data set on Nucleic Acid [7], 1.86%. Moreover, the Activity in the data set with Nucleic Acid [8] and in the data set with Nucleic Acid [9] was 50% in each case. For the same compound, in the data set on Escherichia coli [5], the MIC was 6 µM.
Take `NC[C@H]1O[C@@H](O[C@@H]2[C@@H](O)[C@H](N)C[C@H](N)[C@H]2O[C@H]2O[C@H](CO)[C@@H](O)[C@H](O)[C@H]2N)[C@H](O)[C@@H]1O`: the results for the CC50 in data set [10], in [17] and in [18] (COS7 cells) were 7400 µM, 11500 µM and 10800 µM, respectively. The Activity in the data set on Nucleic Acid [1] was 30%; in [11], “Toxic”; in [12] it was “Non-toxic”; with Nucleic Acid [13], 2.75%; in the data set on Nucleic Acid [2] it was 30%; in the data set with Nucleic Acid [3] it was 30%. The Activity with Nucleic Acid [4] was 30%; in data set [15], “Non-toxic”; in data set [16] it was “Toxic”; in the data set on Nucleic Acid [6], 30%; in the data set on Nucleic Acid [8], 30%; in the data set with Nucleic Acid [9], 30%. Further, the Activity entry in data set [21] and in data set [22] was “Non-toxic” throughout. Also, the IC50 in the data set on Escherichia coli [14] (Escherichia coli) worked out at 0.415 µM. Besides, the LD50 in the data set with Mus musculus amounted to 240 mg/kg. In the data set with Escherichia coli [5], this compound displayed an MIC of 790 µM (≈ 359 µg/mL). This compound also showed a Ka in the data set with Ribosomal RNA A-site [19] of 4.7 ×10³ /M. The ΔTm with Ribosomal RNA A-site [20] amounted to 4.5 °C.
Consider `NC[C@@H]1O[C@H](O[C@H]2[C@@H](O)[C@H](O[C@@H]3[C@@H](O)[C@H](N)C[C@H](N)[C@H]3O[C@H]3O[C@H](CO)[C@@H](O)[C@H](O)[C@H]3N)O[C@@H]2CO)[C@H](N)[C@@H](O)[C@@H]1O` [PAROMOMYCIN], for which the CC50 in data set [10] worked out at 1200 µM; in [17], 1500 µM; in data set [18] (COS7 cells), 1400 µM. The Activity stood at 40% in the data set on Nucleic Acid [1]; 1.62% in the data set with Nucleic Acid [23]; 40% with Nucleic Acid [2]; 40% with Nucleic Acid [3]; 40% in the data set with Nucleic Acid [4]; 40% in the data set with Nucleic Acid [6]. Besides, the Activity with Nucleic Acid [8] and with Nucleic Acid [9] was 40% throughout. For the same compound, the 50% inhibitory concentration (IC50) with Escherichia coli [14] (Escherichia coli) came out at 0.056 µM. In addition, the LD50 in the data set on Mus musculus is 80 mg/kg. In addition, 22 µM (≈ 13.5 µg/mL) was the least that counted as inhibitory against Escherichia coli [5] (MIC).
Turning to `NCC[C@H](O)C(=O)N[C@@H]1C[C@H](N)[C@@H](O[C@H]2O[C@H](CO)[C@@H](O)[C@H](O)[C@H]2N)[C@H](O[C@@H]2O[C@H](CN)[C@@H](O)[C@H]2O)[C@H]1O`, the CC50 in the data set on HEK293 was 2800 µM; in the data set with MDCK it was 3300 µM; in data set [18] (cos-7), 9300 µM. Further, the Activity in the data set on Nucleic Acid [1] was 50%; in data set [11], “Toxic”; in [12], “Non-toxic”; in the data set with Nucleic Acid [13], 5.25%; in the data set with Nucleic Acid [2], 50%; in the data set on Nucleic Acid [3] it was 50%. In addition, the Activity was 50% in the data set with Nucleic Acid [4]; “Non-toxic” in data set [15]; “Toxic” in data set [16]; 50% in the data set with Nucleic Acid [6]; 50% with Nucleic Acid [8]; 50% with Nucleic Acid [9]. Further, the Activity result in data set [21] and in data set [22] was “Non-toxic” in each case. Further, in the data set with Escherichia coli [14] (Escherichia coli), the IC50 worked out at 0.159 µM. For the same compound, the LD50 in the data set on Mus musculus was determined as 500 mg/kg. Moreover, it took 588 µM (≈ 327 µg/mL) to inhibit growth in the data set with Escherichia coli [5] (MIC). Moreover, in the data set with Ribosomal RNA A-site [20], the ΔTm is 9.7 °C.
Regarding GENTAMICIN [listing 2 of 2 here], the values for the CC50 (in the data set on HEK293; in the data set on MDCK; in data set [18] (cos-7)) were 1100 µM, 780 µM and 750 µM, respectively. For the same compound, half-maximal inhibition in the data set with Escherichia coli [14] (IC50) was put at 0.02 µM. For the same compound, in the data set on Mus musculus, the LD50 came out at 60 mg/kg.

The values are drawn from ChEMBL document CHEMBL1138589, “Development of novel aminoglycoside (NB54) with reduced toxicity and enhanced suppression of disease-causing premature stop mutations” (J Med Chem, 2009).
